Reference: ChEMBL document CHEMBL3784943, “Structure based medicinal chemistry-driven strategy to design substituted dihydropyrimidines as potential antileishmanial agents” (Eur J Med Chem, 2016)
≈ marks a conversion by molar mass, not a printed value.

How the values were obtained:
Leishmania major = experiment: Antileishmanial activity against Leishmania major promastigotes after 72 hrs by Neubauer chamber counting; assay type: functional, organism-based
Leishmania donovani = experiment: Antileishmanial activity against Leishmania donovani promastigotes after 72 hrs by Neubauer chamber counting; assay type: functional, organism-based
In short: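 Clinical isolate promastigotes grown at 24 °C in medium 199 with 10% fetal bovine serum, HEPES, sodium bicarbonate, penicillin and streptomycin. Cultures harvested after 6–7 days, washed three times in PBS, resuspended at 2 × 10^6 cells/mL and exposed to serial compound dilutions for 72 h at 24 °C with shaking. Amphotericin B positive control, DMSO negative control. Run in triplicate; IC50 from live-cell counts.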

[1] = Leishmania donovani, 72 h, read-out: IC50

Structure (SMILES)	IC50 (Leishmania major)	IC50 (Leishmania donovani; [1])	IC50 (Leishmania donovani)
CCOC(=O)C1=C(C)NC(=O)NC1c1ccccc1 (configuration not stated)	0.99 µg/mL (≈ 3.8 µM)		
CC(=O)C1=C(C)NC(=O)NC1c1cccc([N+](=O)[O-])c1 (configuration not stated)	0.67 µg/mL (≈ 2.43 µM)		
CC(=O)C1=C(C)NC(=O)NC1c1cccc(C)c1 (configuration not stated)	0.89 µg/mL (≈ 3.64 µM)		
CC(=O)C1=C(CNc2ccc(C(=O)/C=C/c3ccccc3)cc2)N(C)C(=O)NC1c1ccccc1 (configuration not stated)	0.54 µg/mL (≈ 1.16 µM)	> 100 µg/mL	
CC(=O)C1=C(CNc2ccc(C(=O)/C=C/c3cccc([N+](=O)[O-])c3)cc2)N(C)C(=O)NC1c1ccccc1 (configuration not stated)	0.67 µg/mL (≈ 1.31 µM)	> 100 µg/mL	
CC1=C(C(=O)/C=C/c2ccc(Cl)cc2)C(c2ccccc2)NC(=O)N1C (configuration not stated)	0.63 µg/mL (≈ 1.72 µM)		Not Active
CC(=O)C1=C(C)NC(=S)NC1c1ccccc1 (configuration not stated)	0.78 µg/mL (≈ 3.17 µM)		
CC(=O)C1=C(C)NC(=O)NC1c1ccccc1 (configuration not stated)	0.61 µg/mL (≈ 2.65 µM)		
CC1=C(C(=O)/C=C/c2cccc([N+](=O)[O-])c2)C(c2ccccc2)NC(=O)N1C (configuration not stated)	0.73 µg/mL (≈ 1.93 µM)		Not Active
CC1=C(C(=O)/C=C/c2ccc(O)cc2)C(c2ccccc2)NC(=O)N1C (configuration not stated)	0.59 µg/mL (≈ 1.69 µM)		Not Active
CC(=O)C1=C(C)N(C)C(=O)NC1c1ccccc1 (configuration not stated)	0.63 µg/mL (≈ 2.58 µM)		
COc1ccc(C2NC(=O)NC(C)=C2C(C)=O)cc1 (configuration not stated)	0.69 µg/mL (≈ 2.65 µM)		
CC(=O)C1=C(CNc2ccc(C(=O)/C=C/c3ccc(O)cc3)cc2)N(C)C(=O)NC1c1ccccc1 (configuration not stated)	0.51 µg/mL (≈ 1.06 µM)	7.5 µg/mL (≈ 15.6 µM)	
CC(=O)C1=C(CNc2ccc(C(=O)/C=C/c3ccc(Cl)cc3)cc2)N(C)C(=O)NC1c1ccccc1 (configuration not stated)	0.53 µg/mL (≈ 1.06 µM)	4.4 µg/mL (≈ 8.8 µM)	
CC1=C(C(=O)Nc2ccc(C(=O)/C=C/c3cccc([N+](=O)[O-])c3)cc2)C(c2cccc(O)c2)NC(=S)N1 (configuration not stated)	0.58 µg/mL (≈ 1.13 µM)		Not Active
COCC1=C(C(=O)OC)C(c2cccc([N+](=O)[O-])c2)NC(=O)N1 (configuration not stated)	0.95 µg/mL (≈ 2.96 µM)		
CCOC(=O)C1=C(C)NC(=S)NC1c1cccc(O)c1 (configuration not stated) [MONASTROL]	0.65 µg/mL (≈ 2.22 µM)		
CCOC(=O)C1=C(C)NC(=S)NC1c1ccc(C)cc1 (configuration not stated)	0.63 µg/mL (≈ 2.17 µM)		
COc1cc(C2NC(=O)NC(C)=C2C(C)=O)ccc1O (configuration not stated)	0.71 µg/mL (≈ 2.57 µM)		
CC1=C(C(=O)Nc2ccc(C(=O)/C=C/c3ccc(O)cc3)cc2)C(c2ccc(C)cc2)NC(=S)N1 (configuration not stated)	0.53 µg/mL (≈ 1.1 µM)		Not Active
CC(=O)C1=C(CNc2ccc(C3=NNC(c4ccc(O)cc4)C3)cc2)N(C)C(=O)NC1c1ccccc1 (configuration not stated)	0.47 µg/mL (≈ 0.948 µM)	1.5 µg/mL (≈ 3.03 µM)	
CC1=C(C(=O)Nc2ccc(C(=O)/C=C/c3cccc([N+](=O)[O-])c3)cc2)C(c2ccc(C)cc2)NC(=S)N1 (configuration not stated)	0.65 µg/mL (≈ 1.27 µM)		Not Active
CC1=C(C(=O)Nc2ccc(C(=O)/C=C/c3ccc(O)cc3)cc2)C(c2cccc(O)c2)NC(=S)N1 (configuration not stated)	0.51 µg/mL (≈ 1.05 µM)	5.58 µg/mL (≈ 11.5 µM)	
CC(=O)C1=C(CNc2ccc(C(=O)/C=C/c3ccc(N(C)C)cc3)cc2)N(C)C(=O)NC1c1ccccc1 (configuration not stated)	0.71 µg/mL (≈ 1.4 µM)		Not Active
